# Measurements: ChEMBL document CHEMBL4346672, “Antimicrobial and KPC/AmpC inhibitory activity of functionalized benzosiloxaboroles” (Eur J Med Chem, 2019)
# The source made the active and inactive calls. The calls are words filed in the database; no cut-off is given here.
# Test system: Meyerozyma guilliermondii
# Assay: Antifungal activity against Candida guilliermondii IBA 155 assessed as decrease in fungal cell growth at 0.78 to 12.5 mg/L incubated for 24 hrs by CLSI broth dilution method
# Format: functional
# Conditions: IBA 155, 24 h
# Procedure, shortened: (§1)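 Yeast broth dilution in RPMI 1640 with 2% glucose, compounds in DMSO. Yeasts pre-grown on Sabouraud dextrose agar. Growth read after 35 °C, 24 h.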
row,MIC [µg/mL],SMILES
1,200,C[Si]1(C)OB(O)c2cc(F)c(C=O)c(F)c21

# Test system: Bordetella bronchiseptica
# Assay: Antibacterial activity against Bordetella bronchiseptica ATCC 4617 assessed as diameter of zone inhibition measured after 18 hrs by CLSI disc diffusion method
# Format: functional
# Conditions: not given
# Procedure, shortened: (§2)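 Disc diffusion on Mueller-Hinton II agar. Compounds dissolved in DMSO. Strains stored at -80 °C and subcultured twice on tryptic soy agar before testing. Inhibition zones read after 35 °C, 18 h.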
row,SMILES,diameter of the inhibition zone (DIZ)
1,C[Si]1(C)OB(O)c2cc(F)c(C=O)c(F)c21,inactive

# Test system: Meyerozyma guilliermondii
# Assay: Antifungal activity against Candida guilliermondii IBA 155 assessed as diameter of zone inhibition incubated for 24 hrs by CLSI disc diffusion method
# Format: functional
# Conditions: not given
# Procedure, shortened: (§3)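 Yeast disc diffusion on Mueller-Hinton agar supplemented with 2% glucose and 0.5 mg/L methylene blue. Compounds in DMSO. Yeasts subcultured on Sabouraud dextrose agar before testing. Zones read after 35 °C, 24 h.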
row,SMILES,diameter of the inhibition zone (DIZ)
1,C[Si]1(C)OB(O)c2cc(F)c(C=O)c(F)c21,inactive

# Test system: Enterococcus faecalis
# Assay: Antibacterial activity against Enterococcus faecalis ATCC 29212 measured after 18 hrs by CLSI broth dilution method
# Format: functional
# Conditions: ATCC 29212, 18 h
# Procedure, shortened: (§4)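 Broth MIC in Mueller-Hinton II broth following CLSI, compounds dissolved in DMSO. Strains subcultured twice on tryptic soy agar before testing. Growth read after 35 °C, 18 h.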
row,MIC [µg/mL],SMILES
1,400,C[Si]1(C)OB(O)c2cc(F)c(C=O)c(F)c21

# Test system: Candida albicans
# Assay: Antifungal activity against Candida albicans ATCC 90028 assessed as diameter of zone inhibition incubated for 24 hrs by CLSI disc diffusion method
# Format: functional
# Conditions: not given
# Procedure, shortened: as §3
row,SMILES,diameter of the inhibition zone (DIZ)
1,C[Si]1(C)OB(O)c2cc(F)c(C=O)c(F)c21,inactive

# Test system: Candida tropicalis
# Assay: Antifungal activity against Candida tropicalis IBA 171 assessed as diameter of zone inhibition incubated for 24 hrs by CLSI disc diffusion method
# Format: functional
# Conditions: not given
# Procedure, shortened: as §3
row,SMILES,diameter of the inhibition zone (DIZ)
1,C[Si]1(C)OB(O)c2cc(F)c(C=O)c(F)c21,inactive

# Test system: Staphylococcus aureus
# Assay: Antibacterial activity against Staphylococcus aureus ATCC 6538P measured after 18 hrs by CLSI broth dilution method
# Format: functional
# Conditions: not given
# Procedure, shortened: as §4
row,MIC [µg/mL],SMILES
1,200,C[Si]1(C)OB(O)c2cc(F)c(C=O)c(F)c21

# Test system: Klebsiella pneumoniae
# Assay: Antibacterial activity against Klebsiella pneumoniae ATCC 13883 measured after 18 hrs by CLSI broth dilution method
# Format: functional
# Conditions: ATCC 13883, 18 h
# Procedure, shortened: as §4
row,MIC [µg/mL],SMILES
1,> 400,C[Si]1(C)OB(O)c2cc(F)c(C=O)c(F)c21

# Test system: Enterococcus faecalis
# Assay: Antibacterial activity against Enterococcus faecalis ATCC 29212 assessed as diameter of zone inhibition measured after 18 hrs by CLSI disc diffusion method
# Format: functional
# Conditions: not given
# Procedure, shortened: as §2
row,SMILES,diameter of the inhibition zone (DIZ)
1,C[Si]1(C)OB(O)c2cc(F)c(C=O)c(F)c21,inactive

# Test system: Burkholderia cepacia
# Assay: Antibacterial activity against Burkholderia cepacia ATCC 25416 measured after 18 hrs by CLSI broth dilution method
# Format: functional
# Conditions: ATCC 25416, 18 h
# Procedure, shortened: as §4
row,MIC [µg/mL],SMILES
1,> 400,C[Si]1(C)OB(O)c2cc(F)c(C=O)c(F)c21

# Test system: Enterococcus faecium
# Assay: Antibacterial activity against Enterococcus faecium ATCC 6057 assessed as diameter of zone inhibition measured after 18 hrs by CLSI disc diffusion method
# Format: functional
# Conditions: not given
# Procedure, shortened: as §2
row,SMILES,diameter of the inhibition zone (DIZ)
1,C[Si]1(C)OB(O)c2cc(F)c(C=O)c(F)c21,inactive

# Test system: Candida parapsilosis
# Assay: Antifungal activity against Candida parapsilosis ATCC 22019 assessed as diameter of zone inhibition incubated for 24 hrs by CLSI disc diffusion method
# Format: functional
# Conditions: not given
# Procedure, shortened: as §3
row,SMILES,diameter of the inhibition zone (DIZ)
1,C[Si]1(C)OB(O)c2cc(F)c(C=O)c(F)c21,inactive

# Test system: Escherichia coli
# Assay: Antibacterial activity against Escherichia coli ATCC 25922 assessed as fold reduction of MIC in presence of efflux pump inhibitor PAbetaN incubated for 18 hrs by CLSI broth microdilution method
# Format: functional
# Conditions: not given
# Procedure, shortened: (§5)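 MICs determined with and without PAβN at 50 mg/L in Mueller-Hinton broth containing 1 mM MgSO₄. 2-fold serial dilutions per CLSI. Fold change taken from the paired MICs after 35 °C, 18 h.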
row,SMILES,fold change (FC)
1,C[Si]1(C)OB(O)c2cc(F)c(C=O)c(F)c21,4

# Test system: Serratia marcescens
# Conditions: ATCC 13880
row,SMILES,DIZ
1,C[Si]1(C)OB(O)c2cc(F)c(C=O)c(F)c21,inactive

# Test system: Serratia marcescens
# Assay: Antibacterial activity against Serratia marcescens ATCC 13880 measured after 18 hrs by CLSI broth dilution method
# Format: functional
# Conditions: ATCC 13880, 18 h
# Procedure, shortened: as §4
row,MIC [µg/mL],SMILES
1,> 400,C[Si]1(C)OB(O)c2cc(F)c(C=O)c(F)c21

# Test system: Enterococcus faecium
# Assay: Antibacterial activity against Enterococcus faecium ATCC 6057 measured after 18 hrs by CLSI broth dilution method
# Format: functional
# Conditions: ATCC 6057, 18 h
# Procedure, shortened: as §4
row,MIC [µg/mL],SMILES
1,50,C[Si]1(C)OB(O)c2cc(F)c(C=O)c(F)c21

# Test system: Burkholderia cepacia
# Assay: Antibacterial activity against Burkholderia cepacia ATCC 25416 assessed as diameter of zone inhibition measured after 18 hrs by CLSI disc diffusion method
# Format: functional
# Conditions: not given
# Procedure, shortened: as §2
row,SMILES,diameter of the inhibition zone (DIZ)
1,C[Si]1(C)OB(O)c2cc(F)c(C=O)c(F)c21,inactive

# Test system: Acinetobacter baumannii
# Assay: Antibacterial activity against Acinetobacter baumannii ATCC 19606 assessed as diameter of zone inhibition measured after 18 hrs by CLSI disc diffusion method
# Format: functional
# Conditions: not given
# Procedure, shortened: as §2
row,SMILES,diameter of the inhibition zone (DIZ)
1,C[Si]1(C)OB(O)c2cc(F)c(C=O)c(F)c21,inactive

# Test system: Pseudomonas aeruginosa
# Assay: Antibacterial activity against Pseudomonas aeruginosa ATCC 27853 measured after 18 hrs by CLSI broth dilution method
# Format: functional
# Conditions: ATCC 27853, 18 h
# Procedure, shortened: as §4
row,MIC [µg/mL],SMILES
1,> 400,C[Si]1(C)OB(O)c2cc(F)c(C=O)c(F)c21

# Test system: Enterobacter cloacae
# Assay: Antibacterial activity against Enterobacter cloacae DSM 6234 measured after 18 hrs by CLSI broth dilution method
# Format: functional
# Conditions: DSM 6234, 18 h
# Procedure, shortened: as §4
row,MIC [µg/mL],SMILES
1,> 400,C[Si]1(C)OB(O)c2cc(F)c(C=O)c(F)c21

# Test system: Proteus mirabilis
# Assay: Antibacterial activity against Proteus mirabilis ATCC 12453 assessed as fold reduction of MIC in presence of efflux pump inhibitor PAbetaN incubated for 18 hrs by broth microdilution method
# Format: functional
# Conditions: not given
# Procedure, shortened: as §5
row,SMILES,fold change (FC)
1,C[Si]1(C)OB(O)c2cc(F)c(C=O)c(F)c21,2

# Test system: Bordetella bronchiseptica
# Assay: Antibacterial activity against Bordetella bronchiseptica ATCC 4617 measured after 18 hrs by CLSI broth dilution method
# Format: functional
# Conditions: ATCC 4617, 18 h
# Procedure, shortened: as §4
row,MIC [µg/mL],SMILES
1,> 400,C[Si]1(C)OB(O)c2cc(F)c(C=O)c(F)c21

# Test system: Bacillus subtilis
# Assay: Antibacterial activity against Bacillus subtilis ATCC 6633 assessed as diameter of zone inhibition measured after 18 hrs by CLSI disc diffusion method
# Format: functional
# Conditions: not given
# Procedure, shortened: as §2
row,SMILES,diameter of the inhibition zone (DIZ) [mm]
1,C[Si]1(C)OB(O)c2cc(F)c(C=O)c(F)c21,14

# Test system: Proteus mirabilis
# Assay: Antibacterial activity against Proteus mirabilis ATCC 12453 assessed as diameter of zone inhibition measured after 18 hrs by CLSI disc diffusion method
# Format: functional
# Conditions: not given
# Procedure, shortened: as §2
row,SMILES,diameter of the inhibition zone (DIZ)
1,C[Si]1(C)OB(O)c2cc(F)c(C=O)c(F)c21,inactive

# Test system: Klebsiella pneumoniae
# Assay: Antibacterial activity against Klebsiella pneumoniae ATCC 13883 assessed as fold reduction of MIC in presence of efflux pump inhibitor PAbetaN incubated for 18 hrs by broth microdilution method
# Format: functional
# Conditions: not given
# Procedure, shortened: as §5
row,SMILES,fold change (FC)
1,C[Si]1(C)OB(O)c2cc(F)c(C=O)c(F)c21,4

# Test system: Candida parapsilosis
# Assay: Antifungal activity against Candida parapsilosis ATCC 22019 assessed as decrease in fungal cell growth at 0.78 to 12.5 mg/L incubated for 24 hrs by CLSI broth dilution method
# Format: functional
# Conditions: Lodderomyces parapsilosis, ATCC 22019, 24 h
# Procedure, shortened: as §1
row,MIC [µg/mL],SMILES
1,25,C[Si]1(C)OB(O)c2cc(F)c(C=O)c(F)c21

# Test system: not listed separately
# Assay: Dissociation constant, pKa1 of compound in 0.1 M NaOH by potentiometric analysis
# Format: physicochemical
# Conditions: not given
row,pKa,SMILES
1,4.9,C[Si]1(C)OB(O)c2cc(F)c(C=O)c(F)c21

# Test system: Staphylococcus aureus
# Assay: Antibacterial activity against Staphylococcus aureus ATCC 6538P assessed as diameter of zone inhibition measured after 18 hrs by CLSI disc diffusion method
# Format: functional
# Conditions: not given
# Procedure, shortened: as §2
row,SMILES,diameter of the inhibition zone (DIZ) [mm]
1,C[Si]1(C)OB(O)c2cc(F)c(C=O)c(F)c21,21

# Test system: Escherichia coli
# Assay: Antibacterial activity against Escherichia coli ATCC 25922 assessed as diameter of zone inhibition measured after 18 hrs by CLSI disc diffusion method
# Format: functional
# Conditions: not given
# Procedure, shortened: as §2
row,SMILES,diameter of the inhibition zone (DIZ)
1,C[Si]1(C)OB(O)c2cc(F)c(C=O)c(F)c21,inactive

# Test system: Stenotrophomonas maltophilia
# Assay: Antibacterial activity against Stenotrophomonas maltophilia ATCC 13637 assessed as fold reduction of MIC in presence of efflux pump inhibitor PAbetaN incubated for 18 hrs by broth microdilution method
# Format: functional
# Conditions: not given
# Procedure, shortened: as §5
row,SMILES,fold change (FC)
1,C[Si]1(C)OB(O)c2cc(F)c(C=O)c(F)c21,8

# Test system: Klebsiella pneumoniae
# Conditions: ATCC 13883
row,SMILES,DIZ
1,C[Si]1(C)OB(O)c2cc(F)c(C=O)c(F)c21,inactive

# Test system: Acinetobacter baumannii
# Assay: Antibacterial activity against Acinetobacter baumannii ATCC 19606 measured after 18 hrs by CLSI broth dilution method
# Format: functional
# Conditions: ATCC 19606, 18 h
# Procedure, shortened: as §4
row,MIC [µg/mL],SMILES
1,> 400,C[Si]1(C)OB(O)c2cc(F)c(C=O)c(F)c21

# Test system: Stenotrophomonas maltophilia
# Assay: Antibacterial activity against Stenotrophomonas maltophilia ATCC 13637 measured after 18 hrs by CLSI broth dilution method
# Format: functional
# Conditions: ATCC 13637, 18 h
# Procedure, shortened: as §4
row,MIC [µg/mL],SMILES
1,> 400,C[Si]1(C)OB(O)c2cc(F)c(C=O)c(F)c21

# Test system: Pichia kudriavzevii
# Assay: Antifungal activity against Candida krusei ATCC 6258 assessed as diameter of zone inhibition incubated for 24 hrs by CLSI disc diffusion method
# Format: functional
# Conditions: not given
# Procedure, shortened: as §3
row,SMILES,diameter of the inhibition zone (DIZ)
1,C[Si]1(C)OB(O)c2cc(F)c(C=O)c(F)c21,inactive

# Test system: Proteus mirabilis
# Assay: Antibacterial activity against Proteus mirabilis ATCC 12453 measured after 18 hrs by CLSI broth dilution method
# Format: functional
# Conditions: ATCC 12453, 18 h
# Procedure, shortened: as §4
row,MIC [µg/mL],SMILES
1,> 400,C[Si]1(C)OB(O)c2cc(F)c(C=O)c(F)c21

# Test system: Staphylococcus epidermidis
# Assay: Antibacterial activity against Staphylococcus epidermidis ATCC 12228 assessed as diameter of zone inhibition measured after 18 hrs by CLSI disc diffusion method
# Format: functional
# Conditions: not given
# Procedure, shortened: as §2
row,SMILES,diameter of the inhibition zone (DIZ) [mm]
1,C[Si]1(C)OB(O)c2cc(F)c(C=O)c(F)c21,22
